Assay results gathered from unrelated publications.
Compare with care: the assays were run in different laboratories.
Target: Serine/threonine-protein kinase 38 (STK38, Homo sapiens, UniProt Q15208)

c1ccc(N2CCN(Cc3nc4ccccc4[nH]3)CC2)nc1 gave a remaining binding of 89% (binding, competition with immobilised ligand; 1 µM).
c1nc2c(Nc3ccc4c(c3)OCCO4)nc(Nc3ccc4c(c3)OCCO4)nc2[nH]1 gave an activity vs control of 73% (enzyme activity, inhibitor; 10 µM).
The remaining binding of C[C@H](c1ccnc(Nc2nc3ccc(-c4cc(N(C)C)ncn4)cc3[nH]2)c1)N1CCN(C(=O)CC(F)(F)F)CC1 is reported as 100% (cell-free assay, competition with immobilised ligand; 0.1 µM).
CCN1CCC2(CC1)NC(=O)c1c(c3ccc(Cl)c(Cl)c3n1C)C2C#N (racemic) has a ΔTm of 0.1 °C (thermal stability, DSF; 10 µM).
With Cc1cc(NC(=O)c2cccc(S(F)(F)(F)(F)F)c2)cc(-n2ccn3nc(-c4cccnc4)cc23)c1 the remaining binding was 92.3% (cell-free assay, competition with immobilised ligand; 1 µM).
For Cn1c2c(Cl)c(Cl)ccc2c2cc[nH]c(=O)c21, the ΔTm was 0 °C (thermal stability, DSF; 10 µM).
For Cc1sc(C(=O)NC2COC2)cc1-n1cc(NC(=O)Nc2c(F)cccc2Cl)cn1, the remaining activity was 91.5% (enzyme activity, inhibitor; 10 µM).
The remaining signal of O=C1Nc2ccc(Cl)cc2C1=Cc1cc(Cl)c(O)c(Cl)c1 is reported as 85.4% (cell-free assay; 0.5 µM).
With O=C(Nc1cnc(Oc2ccc(F)cc2)nc1)N1CCc2ncccc2[C@@H]1c1ccc(F)cc1 the remaining binding was 91% (cell-free assay, competition with immobilised ligand; 1 µM).
The ΔTm of Cn1c2c(Cl)c(Cl)ccc2c2cn[nH]c(=O)c21 is reported as 0 °C (thermal stability, DSF; 10 µM).
With O=C(Nc1cnn(-c2csc(C(=O)NC3COC3)c2)c1)Nc1c(F)cccc1Cl the remaining activity was 95.5% (enzyme activity, inhibitor; 5 µM).
For Cc1ccc(C(=O)Nc2ccc(CN3CCN(C)CC3)c(C(F)(F)F)c2)cc1C#Cc1cnc2cccnn12, the remaining activity was 78% (enzyme activity, inhibitor; 23.5 nM).
CN1CCC2(CC1)NC(=O)c1c(c3ccc(Cl)c(Cl)c3n1C)C2C#N (racemic) gave a ΔTm of 0 °C (thermal stability, DSF; 10 µM).
CCCOc1ccc([C@@H]2[C@@H](C(=O)O)[C@H](c3ccc4c(c3)OCO4)CN2CC(=O)Nc2c(CC)cccc2CC)cc1 has a remaining binding of 83% (cell-free assay, competition with immobilised ligand; 1 µM).
Cn1c2c(Cl)c(Cl)ccc2c2cc(N)[nH]c(=O)c21 gave a ΔTm of -0.2 °C (thermal stability, DSF; 10 µM).
With CCN1CCN(Cc2ccc(NC(=O)c3ccc(C)c(Oc4ccnc5[nH]ccc45)c3)cc2C(F)(F)F)CC1 the inhibition was -11.4% (target engagement in cells, inhibitor, chemoproteomics; A-375; 50 nM).
Cn1c2c(c3ccc(Cl)c(Cl)c31)C(C#N)C1(CCNCC1)NC2=O (racemic) has a ΔTm of 0.4 °C (thermal stability, DSF; 10 µM).
The remaining signal of COc1cc2c(N3CCN(C(=O)Nc4ccc(OC(C)C)cc4)CC3)ncnc2cc1OCCCN1CCCCC1 is reported as 99.1% (cell-free assay; 0.5 µM).
